How the values were obtained:
[1] = folding enthalpy; higher = less favourable; fluorescence melt of hairpins on a sequencing array, two-state fit; conditions: sodium 0.088 M
Outline: (§1)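 Library hairpins on a sequenced MiSeq flow cell carried annealed Cy3 and quencher oligos, and their Cy3 fluorescence was imaged in 50 mM Na-HEPES pH 8.0 with 25 mM NaCl, in 2.5 °C steps up to 60 °C. Signals were normalised to Cy3 before quenching and to control constructs. Melting temperature and folding enthalpy were obtained from bootstrapped two-state fits, combined by inverse-variance weighting across four replicates, and the fitted temperatures were then raised by 9.35 °C to match UV melts.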

[2] = melting temperature; fluorescence melt of hairpins on a sequencing array, two-state fit, raised by 9.35 °C to match UV melts; conditions: sodium 0.088 M
Outline: as §1

Sequence	folding enthalpy [1]	Tm [2]
GGTGGACGAAAGTCTACC (((.(((....))).)))	-41.5 kcal/mol	59 °C
GGTGGAGGAAACCCCACC (((((.(....).)))))	-43.6 kcal/mol	51.1 °C
GGTGGAGGAAACTTCGCC ((.(.((....)).).))	-28.2 kcal/mol	37.7 °C
GGTGGCCCGAAAGGGACC (((..(((....))))))	-12.7 kcal/mol	52.2 °C
GGTGGCCGAAAGGCACC (((.(((....))))))	-18.5 kcal/mol	61.8 °C
GGTGGCGAAAGCCCTACC ((((((....)))..)))	-13.2 kcal/mol	36.1 °C
GGTGGCGAAAGCCGCACC ((((((....)))..)))	-9.89 kcal/mol	47.7 °C
GGTGGCGGAAACGCCATC (.(((((....))))).)	-16.4 kcal/mol	59.9 °C
GGTGGCGGAAACGCCGTC (..((((....))))..)	-10.1 kcal/mol	45.1 °C
GGTGGCTCGAAAGAGACC (((..(((....))))))	-13.5 kcal/mol	42 °C
GGTGGGCCGAAAGGCACC (((..(((....))))))	-10.5 kcal/mol	50.5 °C
GGTGGGGGAAACCCTGCC ((..(((....)))..))	-27.9 kcal/mol	47.8 °C
GGTGGGGGAAACCTCGCC ((.(.((....)).).))	-30.8 kcal/mol	45.6 °C
GGTGGTACGAAAGTAACC (((..(((....))))))	-19 kcal/mol	43.8 °C
GGTGGTCGAAAGACACC (((.(((....))))))	-17.5 kcal/mol	54.8 °C
GGTGGTCGAAAGACTACC (((.(((....))).)))	-43.2 kcal/mol	57 °C
GGTGTACCGAAAGGTACC (((..(((....))))))	-9.75 kcal/mol	44.7 °C
GGTGTAGGAAACTGCACC ((((.((....)).))))	-44.5 kcal/mol	52.7 °C
GGTGTCCGAAAGGAACC (((.(((....))))))	-19.8 kcal/mol	48.3 °C
GGTGTCGAAAGACGCACC ((((((....)))..)))	-13.6 kcal/mol	42.4 °C
GGTGTCGAAAGACGTACC ((((((....)))..)))	-19.3 kcal/mol	41.9 °C
GGTGTCGAAAGACTACC ((((((....))).)))	-17.7 kcal/mol	47.8 °C
GGTGTCGAAAGACTGACC ((((((....)))..)))	-18.4 kcal/mol	40.5 °C

Sequence	folding enthalpy [1]	Tm [2]
GGTGTCGGAAACGACGTC (..((((....))))..)	-12.3 kcal/mol	36.8 °C
GGTGTCGGAAACGGCATC (.((.((....)).)).)	-26.1 kcal/mol	44.4 °C
GGTGTGCGAAAGCAACC (((.(((....))))))	-17 kcal/mol	52.1 °C
GGTGTGCGAAAGCAGACC (((.(((....))).)))	-33.9 kcal/mol	64.4 °C
GGTGTGGCGAAAGCCACC (((..(((....))))))	-7.44 kcal/mol	49 °C
GGTGTGGGAAACCATACC (((.(((....))).)))	-33.5 kcal/mol	50.8 °C
GGTGTGGGAAACCGTACC (((..((....))..)))	-24.1 kcal/mol	36.8 °C
GGTGTTACGAAAGTAACC (((..(((....))))))	-13.8 kcal/mol	45.2 °C
GGTGTTCCGAAAGGAACC (((..(((....))))))	-9.16 kcal/mol	47.7 °C
GGTTAAACGAAAGTTACC (((..(((....))))))	-14.3 kcal/mol	32 °C
GGTTAAGCGAAAGCTACC (((..(((....))))))	-18.2 kcal/mol	39.4 °C
GGTTAAGGAAACTTGACC (((.(((....))).)))	-30.1 kcal/mol	40.3 °C
GGTTACCGAAAGGTGACC (((.(((....))).)))	-41.4 kcal/mol	58.8 °C
GGTTACGAAAGTACCACC ((((((....)))..)))	-14.4 kcal/mol	36.6 °C
GGTTACGAAAGTACGACC ((((((....)))..)))	-14.9 kcal/mol	31.4 °C
GGTTACGAAAGTAGACC ((((((....))).)))	-25.3 kcal/mol	41.4 °C
GGTTACGAAAGTATACC ((((((....))).)))	-23.8 kcal/mol	43.1 °C
GGTTACGGAAACGCAACC ((((.((....)).))))	-32.7 kcal/mol	46.6 °C
GGTTAGCGAAAGCTACC (((.(((....))))))	-17.2 kcal/mol	53.3 °C
GGTTAGCGAAAGCTGACC (((.(((....))).)))	-36.4 kcal/mol	58.4 °C
GGTTATCCGAAAGGAACC (((..(((....))))))	-15.2 kcal/mol	30.2 °C
GGTTATGCGAAAGCAACC (((..(((....))))))	-15.1 kcal/mol	38.3 °C
GGTTATGGAAACATGACC (((.(((....))).)))	-33.2 kcal/mol	45.4 °C

Sequence	folding enthalpy [1]	Tm [2]
GGTTCACGAAAGTGACC (((.(((....))))))	-15.5 kcal/mol	59 °C
GGTTCCGAAAGGAACACC ((((((....)))..)))	-8.81 kcal/mol	51.9 °C
GGTTCCGAAAGGACACC ((((((....))).)))	-24.5 kcal/mol	48 °C
GGTTCCGAAAGGATGACC ((((((....)))..)))	-18.5 kcal/mol	38.2 °C
GGTTCGAAAGAACC (((((....)))))	-28.2 kcal/mol	64.8 °C
GGTTCGCGAAAGCGCACC (((.(((....))).)))	-29.5 kcal/mol	55.4 °C
GGTTCTCGAAAGAGACC (((.(((....))))))	-20.9 kcal/mol	49.7 °C
GGTTCTCGAAAGAGCACC (((.(((....))).)))	-31.1 kcal/mol	45.9 °C
GGTTGACGAAAGTCACC (((.(((....))))))	-19.8 kcal/mol	53.5 °C
GGTTGACGAAAGTCGACC (((.(((....))).)))	-46.8 kcal/mol	63 °C
GGTTGAGGAAACTCAATC (.(((((....))))).)	-28.3 kcal/mol	43.4 °C
GGTTGTGCGAAAGCAACC (((..(((....))))))	-19.1 kcal/mol	42.8 °C
GGTTGTGGAAACACAACC (((((((....)))))))	-42 kcal/mol	66.3 °C
GGTTGTGGAAACACAATC (.(((((....))))).)	-29.7 kcal/mol	47.9 °C
GGTTGTGGAAACGCAATC (.(((.(....).))).)	-20.6 kcal/mol	35.7 °C
GGTTTAACGAAAGTTACC (((..(((....))))))	-14.6 kcal/mol	29.6 °C
GGTTTAGCGAAAGCTACC (((..(((....))))))	-12.1 kcal/mol	32 °C
GGTTTAGGAAACCAAACC (((((.(....).)))))	-22.9 kcal/mol	37 °C
GGTTTCACGAAAGTGACC (((..(((....))))))	-12.3 kcal/mol	29.2 °C
GGTTTCCGAAAGGAGACC (((.(((....))).)))	-51 kcal/mol	54.4 °C
GGTTTCGAAAGAAACACC ((((((....)))..)))	-11.3 kcal/mol	45.7 °C
GGTTTCGAAAGAAAGACC ((((((....)))..)))	-14.4 kcal/mol	30.1 °C

Reference: the array DNA melting data of Ke et al. (doi:10.1101/2024.01.08.574731)
